Data: ChEMBL document CHEMBL3872218, “Synthesis and T-type calcium channel-blocking effects of aryl(1,5-disubstituted-pyrazol-3-yl)methyl sulfonamides for neuropathic pain treatment” (Eur J Med Chem, 2016)
Each block holds one compound with its values, some of them ahead of it.

Experiments:
[1] = molecular target: T1, Voltage-dependent T-type calcium channel subunit alpha-1G (Homo sapiens, UniProt O43497); assay: Inhibition of Cav3.1 alpha1G (unknown origin) expressed in HEK293 cells assessed as decrease in KCl-induced depolarization mediated intracellular Ca2+ level at 10 uM by fluo3/AM based high throughput screening assay relative to control; assay type: cell-based
Summary of the method: (§1)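 HEK293 cells stably expressing Cav3.1 or Cav3.2 plated at 4 × 10⁴ cells/well and used the next day. Loaded 60 min at room temperature with […] fluo3/AM plus 0.001% Pluronic F-127 in HEPES-buffered saline (1.8 mM CaCl₂, pH 7.4). Ca²⁺ fluorescence read on FDSS6000 as % inhibition, compound at […].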

[2] = molecular target: T2, Voltage-dependent T-type calcium channel subunit alpha-1H (Homo sapiens, UniProt O95180); assay: Inhibition of Cav3.2 alpha1H (unknown origin) expressed in HEK293 cells assessed as decrease in KCl-induced depolarization mediated intracellular Ca2+ level at 10 uM by fluo3/AM based high throughput screening assay relative to control; assay type: cell-based; summary of the method: as §1
[3] = test system: Rattus norvegicus; assay: Antineuropathic pain activity in rat spinal nerve ligation model assessed as effect on mechanical allodynia by measuring frequency of paw withdrawal at 100 mg/kg, po measured at 5 hrs relative to control; assay type: functional
Summary of the method: (§2)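 Spinal nerve ligation rats tested 2 weeks after nerve surgery, 100 mg/kg oral, n = 4 per group. Behaviour re-tested at 1, 3 and 5 h after dosing. Mechanical allodynia: von Frey filament applied five times, every 3–4 s, to the hind paw on a wire mesh floor. Cold allodynia: acetone applied to the plantar hind paw on a metal mesh floor.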

[4] = test system: Rattus norvegicus; assay: Antineuropathic pain activity in rat spinal nerve ligation model assessed as effect on cold allodynia by measuring frequency of paw withdrawal at 100 mg/kg, po measured at 1 hr relative to gabapentin; assay type: functional; summary of the method: as §2
[5] = test system: Rattus norvegicus; assay: Antineuropathic pain activity in rat spinal nerve ligation model assessed as effect on mechanical allodynia by measuring frequency of paw withdrawal at 100 mg/kg, po measured at 5 hrs relative to gabapentin; assay type: functional; summary of the method: as §2
[6] = test system: Rattus norvegicus; assay: Antineuropathic pain activity in rat spinal nerve ligation model assessed as effect on mechanical allodynia by measuring frequency of paw withdrawal at 100 mg/kg, po measured at 1 hr relative to control; assay type: functional; summary of the method: as §2
[7] = molecular target: T2, Voltage-dependent T-type calcium channel subunit alpha-1H; assay: Inhibition of Cav3.2 alpha1H (unknown origin) expressed in HEK293 cells by whole-cell patch clamp method; assay type: cell-based
Summary of the method: (§3)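 Whole-cell patch clamp on HEK293 cells expressing Cav3.1 or Cav3.2. T-type currents evoked every 15 s by a 50-ms step from −100 mV to −30 mV. External solution (mM): 140 NaCl, 2 CaCl₂, 10 HEPES, 10 glucose, pH 7.4.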

[8] = test system: Rattus norvegicus; assay: Antineuropathic pain activity in rat spinal nerve ligation model assessed as effect on cold allodynia by measuring frequency of paw withdrawal at 100 mg/kg, po measured at 3 hrs relative to gabapentin; assay type: functional; summary of the method: as §2
[9] = test system: Rattus norvegicus; assay: Antineuropathic pain activity in rat spinal nerve ligation model assessed as effect on cold allodynia by measuring frequency of paw withdrawal at 100 mg/kg, po measured at 1 hr relative to control; assay type: functional; summary of the method: as §2
[10] = organism: Homo sapiens; assay: Inhibition of N-type Ca2+ channel (unknown origin) at 10 uM by whole-cell patch clamp method relative to control
[11] = test system: Rattus norvegicus; assay: Antineuropathic pain activity in rat spinal nerve ligation model assessed as effect on mechanical allodynia by measuring frequency of paw withdrawal at 100 mg/kg, po measured at 3 hrs relative to gabapentin; assay type: functional; summary of the method: as §2
[12] = molecular target: CYP2C9 (Homo sapiens, UniProt P11712); assay: Inhibition of human CYP2C9 assessed as remaining activity at 10 uM using vivid CYP450 substrate measured after 15 mins by fluorescence assay relative to sulfaphenazol; assay type: ADME; settings: probe vivid CYP450 substrate, read-out: Activity
Summary of the method: (§4)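 Vivid fluorescence CYP assay: test compound at […] in water, mixed with BACULOSOMES master pre-mix and regeneration system, preincubated 15 min at 37 °C. Reaction started with Vivid substrate and NADPH. Remaining activity read by fluorescence as % of control, triplicate, mean ± SD. Isoform-specific reference inhibitors: α-naphthoflavone (1A2), sulfaphenazole (2C9), quinidine (2D6), ketoconazole (3A4).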

[13] = molecular target: CYP2D6 (Homo sapiens, UniProt P10635); assay: Inhibition of human CYP2D6 assessed as remaining activity at 10 uM using vivid CYP450 substrate measured after 15 mins by fluorescence assay relative to quinidine; assay type: ADME; settings: probe vivid CYP450 substrate, read-out: Activity; summary of the method: as §4
[14] = molecular target: CYP3A4 (Homo sapiens, UniProt P08684); assay: Inhibition of human CYP3A4 assessed as remaining activity at 10 uM using vivid CYP450 substrate measured after 15 mins by fluorescence assay relative to ketoconazole; assay type: ADME; settings: probe vivid CYP450 substrate, read-out: Activity; summary of the method: as §4
[15] = molecular target: T1, Voltage-dependent T-type calcium channel subunit alpha-1G; assay: Inhibition of Cav3.1 alpha1G (unknown origin) expressed in HEK293 cells by whole-cell patch clamp method; assay type: cell-based; summary of the method: as §3
[16] = test system: Rattus norvegicus; assay: Antineuropathic pain activity in rat spinal nerve ligation model assessed as effect on cold allodynia by measuring frequency of paw withdrawal at 100 mg/kg, po measured at 3 hrs relative to control; assay type: functional; summary of the method: as §2
[17] = Metabolic stability in human liver microsomes assessed as compound remaining at 1 uM in presence of NADPH as cofactor by LC-MS/MS method; assay type: ADME; settings: read-out: Stability
Summary of the method: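 Pooled mixed-gender human liver microsomes incubated with compound at 37 °C with NADPH as cofactor. Result given as % parent compound remaining.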

[18] = test system: Rattus norvegicus; assay: Antineuropathic pain activity in rat spinal nerve ligation model assessed as effect on cold allodynia by measuring frequency of paw withdrawal at 100 mg/kg, po measured at 5 hrs relative to control; assay type: functional; summary of the method: as §2
[19] = test system: Rattus norvegicus; assay: Antineuropathic pain activity in rat spinal nerve ligation model assessed as effect on mechanical allodynia by measuring frequency of paw withdrawal at 100 mg/kg, po measured at 1 hr relative to gabapentin; assay type: functional; summary of the method: as §2
[20] = test system: Rattus norvegicus; assay: Antineuropathic pain activity in rat spinal nerve ligation model assessed as effect on cold allodynia by measuring frequency of paw withdrawal at 100 mg/kg, po measured at 5 hrs relative to gabapentin; assay type: functional; summary of the method: as §2
[21] = test system: Rattus norvegicus; assay: Antineuropathic pain activity in rat spinal nerve ligation model assessed as effect on mechanical allodynia by measuring frequency of paw withdrawal at 100 mg/kg, po measured at 3 hrs relative to control; assay type: functional; summary of the method: as §2
[22] = test system: N1E-115; assay: Inhibition of voltage dependent T-type Ca2+ channel in mouse N1E-115 cells assessed as reduction in transient inward Ca2+ current at 50 uM by whole-cell patch clamp method relative to control; assay type: cell-based
[23] = organism: Rattus norvegicus; assay: Inhibition of voltage dependent T-type Ca2+ channel in Wistar rat cerebral cortex assessed as reduction in transient inward Ca2+ current at -60 mV holding potential at 500 uM by whole-cell patch clamp method relative to control

T2 sequence (O95180 whole entry): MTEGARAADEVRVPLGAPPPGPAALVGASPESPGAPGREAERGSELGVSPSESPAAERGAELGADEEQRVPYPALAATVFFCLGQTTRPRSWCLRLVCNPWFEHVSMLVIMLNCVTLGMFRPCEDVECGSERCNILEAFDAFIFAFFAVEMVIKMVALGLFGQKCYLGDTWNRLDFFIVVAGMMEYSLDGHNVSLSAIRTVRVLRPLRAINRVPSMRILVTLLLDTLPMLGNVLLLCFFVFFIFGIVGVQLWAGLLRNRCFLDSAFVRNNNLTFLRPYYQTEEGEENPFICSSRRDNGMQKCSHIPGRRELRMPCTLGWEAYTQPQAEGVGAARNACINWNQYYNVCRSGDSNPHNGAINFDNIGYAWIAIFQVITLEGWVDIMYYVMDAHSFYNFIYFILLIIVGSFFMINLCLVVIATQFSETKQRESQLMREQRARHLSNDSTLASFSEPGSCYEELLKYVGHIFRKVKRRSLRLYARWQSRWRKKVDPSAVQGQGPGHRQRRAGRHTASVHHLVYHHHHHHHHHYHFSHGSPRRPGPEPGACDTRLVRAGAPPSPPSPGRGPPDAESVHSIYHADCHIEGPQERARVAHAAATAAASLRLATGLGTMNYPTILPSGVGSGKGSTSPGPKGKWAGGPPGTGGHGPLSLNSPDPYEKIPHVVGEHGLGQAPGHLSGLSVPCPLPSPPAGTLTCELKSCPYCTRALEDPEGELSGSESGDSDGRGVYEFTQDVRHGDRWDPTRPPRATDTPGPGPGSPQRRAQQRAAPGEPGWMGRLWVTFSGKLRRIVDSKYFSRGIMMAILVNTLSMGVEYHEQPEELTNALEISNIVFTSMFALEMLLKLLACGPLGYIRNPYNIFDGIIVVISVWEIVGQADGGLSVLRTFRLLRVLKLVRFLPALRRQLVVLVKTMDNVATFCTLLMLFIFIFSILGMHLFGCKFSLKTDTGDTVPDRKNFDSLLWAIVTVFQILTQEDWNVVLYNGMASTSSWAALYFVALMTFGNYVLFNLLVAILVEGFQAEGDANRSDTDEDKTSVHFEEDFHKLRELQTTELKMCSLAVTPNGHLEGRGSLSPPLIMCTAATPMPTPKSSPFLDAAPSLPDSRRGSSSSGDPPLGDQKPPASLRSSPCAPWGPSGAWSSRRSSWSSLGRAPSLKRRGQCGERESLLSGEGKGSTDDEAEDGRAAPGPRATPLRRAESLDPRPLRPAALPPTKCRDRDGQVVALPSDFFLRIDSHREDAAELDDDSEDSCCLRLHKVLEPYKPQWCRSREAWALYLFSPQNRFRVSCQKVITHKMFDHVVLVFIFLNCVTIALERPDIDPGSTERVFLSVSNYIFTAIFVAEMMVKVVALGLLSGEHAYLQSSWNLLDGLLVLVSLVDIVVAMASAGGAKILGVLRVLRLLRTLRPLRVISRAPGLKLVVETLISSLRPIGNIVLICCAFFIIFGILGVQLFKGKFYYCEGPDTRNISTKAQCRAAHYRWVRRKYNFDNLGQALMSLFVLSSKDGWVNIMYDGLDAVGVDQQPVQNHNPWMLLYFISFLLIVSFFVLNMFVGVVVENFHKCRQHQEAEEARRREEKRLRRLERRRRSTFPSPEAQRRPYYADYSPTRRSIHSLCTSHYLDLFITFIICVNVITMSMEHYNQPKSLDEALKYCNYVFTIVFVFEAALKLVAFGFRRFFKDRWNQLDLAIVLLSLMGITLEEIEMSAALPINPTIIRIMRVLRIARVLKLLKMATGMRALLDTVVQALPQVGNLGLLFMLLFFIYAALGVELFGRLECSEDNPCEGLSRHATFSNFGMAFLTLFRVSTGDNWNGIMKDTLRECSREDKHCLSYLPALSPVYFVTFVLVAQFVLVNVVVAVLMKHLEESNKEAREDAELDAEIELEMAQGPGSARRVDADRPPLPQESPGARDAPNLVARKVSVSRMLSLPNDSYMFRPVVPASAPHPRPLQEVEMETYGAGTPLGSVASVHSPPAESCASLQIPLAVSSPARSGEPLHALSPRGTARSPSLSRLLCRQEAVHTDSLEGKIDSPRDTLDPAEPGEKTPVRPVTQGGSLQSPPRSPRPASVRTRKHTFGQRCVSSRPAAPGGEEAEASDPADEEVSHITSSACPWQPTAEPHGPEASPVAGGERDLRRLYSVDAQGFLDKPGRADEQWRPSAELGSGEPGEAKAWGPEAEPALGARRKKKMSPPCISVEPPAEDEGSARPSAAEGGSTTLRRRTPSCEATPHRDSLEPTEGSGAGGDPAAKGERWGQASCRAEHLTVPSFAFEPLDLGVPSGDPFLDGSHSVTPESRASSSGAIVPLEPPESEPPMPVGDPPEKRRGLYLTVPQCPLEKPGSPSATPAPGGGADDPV
T1 sequence (O43497 whole entry): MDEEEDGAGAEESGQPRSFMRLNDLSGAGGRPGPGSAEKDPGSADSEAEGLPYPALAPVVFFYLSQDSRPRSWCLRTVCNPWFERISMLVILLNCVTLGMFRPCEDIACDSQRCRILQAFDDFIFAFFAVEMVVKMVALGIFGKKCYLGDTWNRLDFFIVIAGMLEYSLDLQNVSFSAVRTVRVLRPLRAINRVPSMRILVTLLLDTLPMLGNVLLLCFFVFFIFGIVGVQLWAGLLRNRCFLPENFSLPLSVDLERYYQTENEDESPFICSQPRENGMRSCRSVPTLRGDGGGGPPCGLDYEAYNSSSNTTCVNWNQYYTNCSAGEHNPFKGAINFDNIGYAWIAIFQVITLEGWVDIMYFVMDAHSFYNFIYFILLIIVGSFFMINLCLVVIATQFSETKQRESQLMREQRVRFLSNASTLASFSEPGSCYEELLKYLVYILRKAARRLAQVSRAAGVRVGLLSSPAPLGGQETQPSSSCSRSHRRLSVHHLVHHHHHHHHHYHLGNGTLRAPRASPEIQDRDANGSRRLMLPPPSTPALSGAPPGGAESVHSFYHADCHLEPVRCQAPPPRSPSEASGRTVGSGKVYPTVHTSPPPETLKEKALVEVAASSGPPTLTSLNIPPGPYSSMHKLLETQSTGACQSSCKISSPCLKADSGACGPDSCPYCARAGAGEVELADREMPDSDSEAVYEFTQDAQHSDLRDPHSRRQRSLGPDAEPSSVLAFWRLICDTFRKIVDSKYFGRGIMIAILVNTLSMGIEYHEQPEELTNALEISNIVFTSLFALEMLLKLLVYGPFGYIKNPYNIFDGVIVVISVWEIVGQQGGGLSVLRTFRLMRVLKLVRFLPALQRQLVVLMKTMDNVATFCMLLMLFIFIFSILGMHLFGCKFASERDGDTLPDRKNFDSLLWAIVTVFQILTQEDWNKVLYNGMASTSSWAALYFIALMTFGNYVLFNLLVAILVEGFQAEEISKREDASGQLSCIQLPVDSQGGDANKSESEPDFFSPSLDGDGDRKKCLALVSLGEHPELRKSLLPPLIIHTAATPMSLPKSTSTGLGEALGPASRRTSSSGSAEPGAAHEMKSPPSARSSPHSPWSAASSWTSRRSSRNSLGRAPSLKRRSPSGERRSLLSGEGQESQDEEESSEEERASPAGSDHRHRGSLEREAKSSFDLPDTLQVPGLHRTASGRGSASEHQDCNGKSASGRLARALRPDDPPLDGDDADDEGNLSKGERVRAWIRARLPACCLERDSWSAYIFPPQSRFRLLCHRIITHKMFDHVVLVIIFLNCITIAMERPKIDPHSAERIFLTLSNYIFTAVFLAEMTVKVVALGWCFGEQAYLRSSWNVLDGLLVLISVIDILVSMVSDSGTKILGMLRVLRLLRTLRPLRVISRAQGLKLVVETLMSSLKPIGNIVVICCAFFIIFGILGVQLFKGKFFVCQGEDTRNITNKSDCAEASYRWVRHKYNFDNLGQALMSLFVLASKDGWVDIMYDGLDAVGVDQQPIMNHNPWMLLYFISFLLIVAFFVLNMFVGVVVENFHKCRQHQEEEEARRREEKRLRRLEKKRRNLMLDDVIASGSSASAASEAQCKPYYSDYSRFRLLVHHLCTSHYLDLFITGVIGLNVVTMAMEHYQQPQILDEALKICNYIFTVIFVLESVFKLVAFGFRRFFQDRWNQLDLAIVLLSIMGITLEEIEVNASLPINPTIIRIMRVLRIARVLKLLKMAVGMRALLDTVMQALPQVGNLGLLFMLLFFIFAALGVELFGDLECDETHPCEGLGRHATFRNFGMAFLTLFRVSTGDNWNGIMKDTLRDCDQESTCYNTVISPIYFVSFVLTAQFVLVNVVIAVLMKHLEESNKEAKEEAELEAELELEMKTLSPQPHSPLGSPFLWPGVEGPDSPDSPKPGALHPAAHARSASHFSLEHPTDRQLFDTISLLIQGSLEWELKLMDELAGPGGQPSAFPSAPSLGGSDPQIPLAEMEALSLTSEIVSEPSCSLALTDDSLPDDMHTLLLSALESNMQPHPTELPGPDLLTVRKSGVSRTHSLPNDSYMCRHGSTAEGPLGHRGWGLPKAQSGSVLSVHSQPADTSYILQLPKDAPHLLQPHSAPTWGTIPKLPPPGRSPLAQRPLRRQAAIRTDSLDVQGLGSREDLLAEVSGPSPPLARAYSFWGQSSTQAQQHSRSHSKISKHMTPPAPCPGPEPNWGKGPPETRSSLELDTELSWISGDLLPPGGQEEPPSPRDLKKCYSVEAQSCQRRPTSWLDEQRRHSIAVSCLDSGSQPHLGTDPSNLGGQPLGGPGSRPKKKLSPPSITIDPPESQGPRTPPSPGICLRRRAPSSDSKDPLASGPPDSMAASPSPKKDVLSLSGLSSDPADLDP

inhibition [1]: 54.9%
inhibition [2]: 70%
SMILES: Cc1ccc(F)c(S(=O)(=O)NCc2cc(CC(C)C)n(-c3ccccc3)n2)c1

inhibition [1]: 57.3%
inhibition [2]: 62.2%
SMILES: Cc1ccc(S(=O)(=O)NCc2cc(CC(C)C)n(-c3ccccc3)n2)cc1

inhibition [1]: 19.8%
inhibition [2]: 24.9%
SMILES: CC(C)Cc1cc(CNS(=O)(=O)c2ccc3ccccc3c2)nn1-c1ccccc1

More lines, now with the values behind:

SMILES: CC(C)Cc1cc(CNS(=O)(=O)Cc2cccc3ccccc23)nn1-c1ccccc1
inhibition [1]: 7.09%
inhibition [2]: 6.66%

SMILES: Cc1cc(I)ccc1S(=O)(=O)NCc1cc(CC(C)C)n(-c2ccccc2)n1
inhibition [1]: 22.6%
inhibition [2]: 26.6%

SMILES: CC(C)Cc1cc(CNS(=O)(=O)CCc2ccccc2)nn1-c1ccccc1
MPE [3]: -4.68%
MPE [4]: 7%
MPE [5]: -10.34%
MPE [6]: -3.8%
IC50 [7]: 14.6 µM
MPE [8]: 11.27%
MPE [9]: 3.08%
inhibition [1]: 70.5%
inhibition [10]: 42.2%
MPE [11]: -12.82%
activity at 0.25 h, 10 µM [12]: 45.2%
activity at 0.25 h, 10 µM [13]: 45.2%
activity at 0.25 h, 10 µM [14]: 38.7%
IC50 [15]: 12.4 µM
MPE [16]: 9.07%
remaining at 1 µM [17]: 88.2%
MPE [18]: 3.08%
MPE [19]: -34.45%
MPE [20]: 7.05%
inhibition [2]: 68.6%
MPE [21]: -7.3%

SMILES: NS(=O)(=O)Cc1noc2ccccc12
inhibition [22]: 40%
inhibition [23]: 60%

SMILES: CC(C)Cc1cc(CNS(=O)(=O)c2c(Cl)cccc2Cl)nn1-c1ccccc1
inhibition [1]: 36.9%
inhibition [2]: 56%

SMILES: CC(C)Cc1cc(CNS(=O)(=O)c2cccc3cccnc23)nn1-c1ccccc1
inhibition [1]: 29.8%
inhibition [2]: 61.4%
